We go through 3 compounds from ChEMBL document CHEMBL1136746 (2003).

Assay [1] is filed under the species Rattus norvegicus. Kind of assay: Reduction in the amplitude of the nACh-activated current in rat parasympathetic ganglia at 10 uM (n = 3); No effect. It counts as functional, organism-based. Summed up:
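Perforated-patch whole-cell recording with 240 µg/mL amphotericin B in the pipette (K₂SO₄/KCl/MgSO₄/HEPES, pH 7.2). Bath: NaCl/KCl/CaCl₂/MgCl₂/glucose/HEPES. ACh 500 µM plus atropine 100 nM applied 2 s by piezo. Peptide is present in pipette and perfusate. Current is expressed as % of control, mean ± SEM.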

For assay [2], the species on record is Rattus norvegicus. Kind of assay: Reduction in the amplitude of the nACh-activated current in rat parasympathetic ganglia at a concentration of 22 nM to that of control response (n =4). Also noted: scale not given: the % may be the effect or the level left. The format is functional.
The species named for assay [3] is Rattus norvegicus. Kind of assay: Percent Hemolysis observed in rat red blood cells when Treated with 5 mM concentration. The format is functional.
Assay [4] is filed under the species Rattus norvegicus. In words: Reduction in the nACh-activated current in rat parasympathetic ganglia at a concentration of 4.5 nM to that of control response (n =3). It counts as functional. Set-up: scale not given: the % may be the effect or the level left.
The species entered for assay [5] is Rattus norvegicus. Kind of assay: Percent Hemolysis observed in rat red blood cells when Treated with 2 mM concentration. The format is functional.
The species named for assay [6] is Rattus norvegicus. Kind of assay: Reduction in the amplitude of the nACh-activated current in rat parasympathetic ganglia at a concentration of 222 nM to that of control response (n =3). It counts as functional. Set-up: scale not given: the % may be the effect or the level left.
The species named for assay [7] is Rattus norvegicus. In words: Percent Hemolysis observed in rat red blood cells when Treated with 1 mM concentration. It counts as functional.
The next assay concerns Caco-2. Kind of assay: Apparent Permeability through Caco-2 cell monolayers (n = 4). The format is functional, cell-based. Conditions: Homo sapiens. Summed up: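 Caco-2 cells seeded on polycarbonate inserts (0.45 µm pore, 6.5 mm) and grown 21 days to differentiate; TEER >400 Ω/cm² before and after. ³H-acetylated peptide or [¹⁴C]mannitol (200 µM) added apically in HBSS/25 mM HEPES pH 7.4, 37 °C, shaken 400 rpm. Receiver chamber swapped at 30, 90, 150 min; scintillation counting. Papp averaged over four replicates.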

Assay [8] is filed under the species Rattus norvegicus. In words: Reduction in the amplitude of the nACh-activated current in rat parasympathetic ganglia. The format is functional, organism-based.
Assay [9] is filed under the species Rattus norvegicus. In words: Reduction in the amplitude of the nACh-activated current in rat parasympathetic ganglia at a concentration of 22 nM to that of control response (n =2). Set-up: scale not given: the % may be the effect or the level left. The format is functional.

Where “and” joins values, the source holds several entries; their conditions need not be identical. Equal values may be shown once. Calls of active or inactive are those of the source. No cut-off for these calls is given here.

In the case of `CCCCCCCCCCC1C(=O)[C@H](CC(N)=O)NC(=O)[C@H](CO)NC(=O)[C@@H]2CSSC[C@@H](C(=O)O)NC(=O)[C@H](CC(C)C)NC(=O)[C@H](CC(N)=O)NC(=O)[C@H](CO)NC(=O)[C@H](Cc3c[nH]cn3)NC(=O)[C@H](CCC(=O)O)NC(=O)[C@H](CC(C)C)NC(=O)[C@H](Cc3c[nH]cn3)NC(=O)[C@H](CSSC[C@H](NC(=O)CN)C(=O)N2)NC(=O)[C@H](C(C)C)NC(=O)[C@@H]2CCCN12` (stereo partly specified), the Reduction entry in the assay filed under Rattus norvegicus [1] was “inactive”.

In general, Papp refers to a coefficient for how fast a substance crosses the barrier. By IC50 is commonly meant the point on the concentration scale where inhibition reaches its midpoint. Consider `CCCCCCCCCCC(NCC(=O)N[C@H]1CSSC[C@@H]2NC(=O)[C@H](C(C)C)NC(=O)[C@@H]3CCCN3C(=O)[C@H](CC(N)=O)NC(=O)[C@H](CO)NC(=O)[C@H](CSSC[C@@H](C(=O)O)NC(=O)[C@H](CC(C)C)NC(=O)[C@H](CC(N)=O)NC(=O)[C@H](CO)NC(=O)[C@H](Cc3c[nH]cn3)NC(=O)[C@H](CCC(=O)O)NC(=O)[C@H](CC(C)C)NC(=O)[C@H](Cc3c[nH]cn3)NC2=O)NC1=O)C(=O)O` (stereo partly specified), for which the Control in the assay filed under Rattus norvegicus [2] turned out to be 57%; in the assay listed under Rattus norvegicus [4], 92%; in the assay filed under Rattus norvegicus [6], 47%. Moreover, the Hemolysis in the assay filed under Rattus norvegicus [3] amounted to 0.83%; in the assay filed under Rattus norvegicus [5], 0.45%; in the assay listed under Rattus norvegicus [7], 1.04%. For the same compound, the Papp with Caco-2 was 4.97 10e-6 cm s-1. Moreover, inhibition in the assay filed under Rattus norvegicus [8] was half-maximal at 12.8 nM (IC50).

Regarding `CC(C)C[C@@H]1NC(=O)[C@H](CC(N)=O)NC(=O)[C@H](CO)NC(=O)[C@H](Cc2c[nH]cn2)NC(=O)[C@H](CCC(=O)O)NC(=O)[C@H](CC(C)C)NC(=O)[C@H](Cc2c[nH]cn2)NC(=O)[C@@H]2CSSC[C@H](NC(=O)CN)C(=O)N[C@@H](CSSC[C@@H](C(=O)O)NC1=O)C(=O)N[C@@H](CO)C(=O)N[C@@H](CC(N)=O)C(=O)N1CCC[C@H]1C(=O)N[C@@H](C(C)C)C(=O)N2`, the Hemolysis came out at 1.35% in the assay listed under Rattus norvegicus [3], 0.83% in the assay filed under Rattus norvegicus [5] and 0.53% in the assay listed under Rattus norvegicus [7]. Moreover, the Control in the assay listed under Rattus norvegicus [4] is 90%; in the assay filed under Rattus norvegicus [9] it was 57% and 41%. Besides, the Papp in the assay with Caco-2 is 20.5 10e-6 cm s-1. The same compound registered an IC50 in the assay listed under Rattus norvegicus [8] of 10 nM.
